# Measured values: ChEMBL document CHEMBL1126882, “Orally active central dopamine and serotonin receptor ligands: 5-, 6-, 7-, and 8-[[trifluoromethyl)sulfonyl]oxy]-2-(di-n-propylamino)tetralins and the formation of active metabolites in vivo” (J Med Chem, 1993)
# Active and inactive are the calls of the source. No cut-off for these calls is given here.
# Legend:
# Rattus norvegicus [1] = assay: Effective dose for half-maximal decrease in the accumulation of 5-hydroxytryptophan (5-HTP) in reserpinized rat brain hemispheral area by po administration; Inactive; type: functional, organism-based
# How it was run: (§1)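 Male Sprague-Dawley rats (200-300 g) got reserpine 5 mg/kg sc 18 h before. The test drug (saline) was given sc or po (po rats fasted 18 h), with NSD 1015, 30 min before decapitation. DOPA and 5-HTP in limbic, striatal and hemispheral tissue were measured by HPLC-ED. ED50 (half-maximal decrease) was taken from 4-6-dose curves, with deviation estimated graphically from SEM.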
# Rattus norvegicus [2] = assay: Effective dose for half-maximal decrease in the accumulation of 5-hydroxytryptophan (5-HTP) in reserpinized rat brain limbic area by po administration; Inactive; type: functional, organism-based; how it was run: as §1
# Rattus norvegicus [3] = assay: Effective dose for half-maximal decrease in the accumulation of 5-hydroxytryptophan (5-HTP) in reserpinized rat brain striatal area by po administration; Inactive; type: functional, organism-based; how it was run: as §1
# [4] = biological target: T1, 5-hydroxytryptamine receptor 1A (Rattus norvegicus, UniProt P19327); assay: (§2) Binding affinity against 5-hydroxytryptamine 1A receptor in homogenated rat brain tissue, using by [3H]8-OH-DPAT as radioligand; type: tissue-based
# T1 sequence (P19327 whole entry): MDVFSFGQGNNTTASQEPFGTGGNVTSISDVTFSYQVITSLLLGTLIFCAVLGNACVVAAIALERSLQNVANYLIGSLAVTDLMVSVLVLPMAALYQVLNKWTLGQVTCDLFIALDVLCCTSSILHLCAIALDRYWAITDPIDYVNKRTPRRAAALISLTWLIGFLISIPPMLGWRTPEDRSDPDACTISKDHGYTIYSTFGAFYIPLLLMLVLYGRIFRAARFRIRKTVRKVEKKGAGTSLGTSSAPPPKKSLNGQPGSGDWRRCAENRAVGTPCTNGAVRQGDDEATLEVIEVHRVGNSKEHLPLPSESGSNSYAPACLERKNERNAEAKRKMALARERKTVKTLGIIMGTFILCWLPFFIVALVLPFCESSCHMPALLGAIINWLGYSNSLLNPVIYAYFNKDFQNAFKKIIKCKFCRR
# How it was run: (§3)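 Rat brain homogenate was washed and preincubated in 50 mM Tris (pH 8.0) containing NaCl, CaCl2 and MgCl2, plus 10 μM pargyline. Nonspecific binding was defined with 10 μM 5-HT. Six drug concentrations (10⁻⁴-10⁻⁹ M) were tested, triplicate or single run. IC50 came from a semilog plot with linear regression.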
# [5] = biological target: T2, Dopamine receptor (Rattus norvegicus) (UniProt P25115+P19020+P30729+P18901+P61169); assay: Effective dose for half-maximal decrease in the accumulation of DOPA in reserpinized rat brain limbic area by po administration; type: functional, organism-based; how it was run: as §1
# [6] = biological target: T2, Dopamine receptor (Rattus norvegicus); assay: Effective dose for half-maximal decrease in the accumulation of DOPA in reserpinized rat brain limbic area by sc administration; type: functional, organism-based; how it was run: as §1
# [7] = biological target: T2, Dopamine receptor (Rattus norvegicus); assay: Effective dose for half-maximal decrease in the accumulation of DOPA in reserpinized rat brain striatal area by po administration; type: functional, organism-based; how it was run: as §1
# [8] = biological target: T2, Dopamine receptor (Rattus norvegicus); assay: Effective dose for half-maximal decrease in the accumulation of DOPA in reserpinized rat brain striatal area by sc administration; type: functional, organism-based; how it was run: as §1
# [9] = biological target: T2, Dopamine receptor (Rattus norvegicus); assay: Effective dose for half-maximal decrease in the accumulation of DOPA in reserpinized rat brain hemispheral area by po administration; type: functional, organism-based; how it was run: as §1
# [10] = biological target: T2, Dopamine receptor (Rattus norvegicus); assay: Effective dose for half-maximal decrease in the accumulation of DOPA in reserpinized rat brain hemispheral area by sc administration; Inactive; type: functional, organism-based; how it was run: as §1
# Rattus norvegicus [11] = species on record: Rattus norvegicus; assay: DA agonist induced behavior was charecterised by increased locomotion, sniffing and licking.++ indicates high intensity of behavioral effect; type: functional, organism-based
# How it was run: (§4)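 Male Sprague-Dawley rats (200-300 g) given reserpine 5 mg/kg sc in the neck 18 h before testing. The test compound, in 0.9% saline, was given sc in the neck (n = 4-5). Rats were placed singly in photocell motility meters right after dosing. Counts were recorded over 30 min, alongside gross behavioural observation of 5-HT and DA signs. Statistics: ANOVA with Fischer's PLSD versus reserpine controls.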
# [12] = biological target: T2, Dopamine receptor (Rattus norvegicus); assay: Effective dose for half-maximal decrease in the accumulation of DOPA in reserpinized rat brain striatal area by sc administration; Inactive; type: functional, organism-based; how it was run: as §1
# [13] = biological target: T2, Dopamine receptor (Rattus norvegicus); assay: Effective dose for half-maximal decrease in the accumulation of DOPA in reserpinized rat brain limbic area by sc administration; Inactive; type: functional, organism-based; how it was run: as §1
# Rattus norvegicus [14] = assay: post-synaptic agonistic effects by increase in locomotor activity at the dose of 0.08 umol/kg, sc in reserpinized rat; type: functional; how it was run: as §4
# [15] = Effective dose for half-maximal decrease in the accumulation of 5-hydroxytryptophan (5-HTP) in reserpinized rat brain striatal area by sc administration; type: functional; how it was run: as §1
# [16] = Effective dose for half-maximal decrease in the accumulation of 5-hydroxytryptophan (5-HTP) in reserpinized rat brain hemispheral area by po administration; type: functional; how it was run: as §1
# [17] = Effective dose for half-maximal decrease in the accumulation of 5-hydroxytryptophan (5-HTP) in reserpinized rat brain hemispheral area by sc administration; type: functional; how it was run: as §1
# [18] = Effective dose for half-maximal decrease in the accumulation of 5-hydroxytryptophan (5-HTP) in reserpinized rat brain limbic area by po administration; type: functional; how it was run: as §1
# [19] = Effective dose for half-maximal decrease in the accumulation of 5-hydroxytryptophan (5-HTP) in reserpinized rat brain limbic area by sc administration; type: functional; how it was run: as §1
# [20] = Effective dose for half-maximal decrease in the accumulation of 5-hydroxytryptophan (5-HTP) in reserpinized rat brain striatal area by po administration; type: functional; how it was run: as §1
# [21] = biological target: T1, 5-hydroxytryptamine receptor 1A; assay: as §2; type: tissue-based; remark: listed apart in the source
# How it was run: as §3, with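 “pargyline. It was incubated with 1 nM [3H]-8-OH-DPAT (final) for 15 min at 37 °C, then vacuum-filtered and counted by scintillation.” for “pargyline.”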
# [22] = biological target: T2, Dopamine receptor (Rattus norvegicus); assay: Effective dose for half-maximal decrease in the accumulation of DOPA in reserpinized rat brain hemispheral area by po administration; Inactive; type: functional, organism-based; how it was run: as §1
# D(2) dopamine receptor = D(2) dopamine receptor (Rattus norvegicus, UniProt P61169); assay: Binding affinity against dopamine receptor D2 in homogenated rat brain tissue, using by [3H]spiperone as radioligand; type: tissue-based
# Chain of D(2) dopamine receptor (P61169 whole entry): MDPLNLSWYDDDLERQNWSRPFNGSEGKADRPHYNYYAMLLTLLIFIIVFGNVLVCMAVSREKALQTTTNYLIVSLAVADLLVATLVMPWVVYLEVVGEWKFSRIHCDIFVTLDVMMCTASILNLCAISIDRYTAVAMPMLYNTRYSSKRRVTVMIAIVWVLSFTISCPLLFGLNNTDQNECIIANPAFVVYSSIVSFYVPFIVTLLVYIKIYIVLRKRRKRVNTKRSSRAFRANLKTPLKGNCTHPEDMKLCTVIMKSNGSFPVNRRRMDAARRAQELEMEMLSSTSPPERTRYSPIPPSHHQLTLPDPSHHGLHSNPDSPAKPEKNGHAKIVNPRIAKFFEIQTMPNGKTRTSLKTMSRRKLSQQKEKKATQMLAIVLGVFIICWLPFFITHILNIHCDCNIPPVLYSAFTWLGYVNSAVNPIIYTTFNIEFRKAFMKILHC
# How it was run: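 Rat striatal membranes were prepared in 50 mM potassium phosphate (pH 7.4). They were incubated with 0.5 nM [3H]spiperone (3 mg original tissue) for 10 min at 37 °C. Specific binding was defined with 10 μM 6,7-ADTN. Six drug concentrations (10⁻⁴-10⁻⁹ M) were tested, in triplicate or in a single experiment.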
structure (smiles),measurement,setting,value
CCCN(CCC)C1CCc2c(O)cccc2C1 (stereo not drawn) [5-OH-DPAT],ED50,Rattus norvegicus [1],inactive
same,ED50,Rattus norvegicus [2],inactive
same,ED50,Rattus norvegicus [3],inactive
same,Ki,[4],1.04 µM
same,ED50,[5],0.7 µmol/kg
same,ED50,[6],0.01 µmol/kg
same,ED50,[7],0.5 µmol/kg
same,ED50,[8],0.01 µmol/kg
same,ED50,[9],4 µmol/kg
same,ED50,[10],inactive
same,Behavioral observation,Rattus norvegicus [11],Active
same,ED50,[12],inactive
same,ED50,[13],inactive
same,Counts/30,Rattus norvegicus [14],60 min
CCCN(CCC)C1CCc2cccc(OC)c2C1 (stereo not drawn),ED50,[15],0.3 µmol/kg
same,ED50,[16],2.3 µmol/kg
same,ED50,[17],0.2 µmol/kg
same,ED50,[18],3.2 µmol/kg
same,ED50,[19],0.3 µmol/kg
same,ED50,[20],3.2 µmol/kg
same,Ki,[21],0.01 µM
same,ED50,[5],5.5 µmol/kg
same,ED50,[7],12.5 µmol/kg
same,ED50,[22],inactive
same,ED50,[10],inactive
same,ED50,[12],inactive
same,ED50,[13],inactive
same,Ki,D(2) dopamine receptor,0.16 µM
